Compound activity as filed in PubChem BioAssay.
The list is not random: actives were taken first. Their share in the collection is about 2%.
NR2E3 ag-1 – activates human photoreceptor nuclear receptor NR2E3; inhibition of corepressor binding, % at 4.78 µM; actives 0.12% (n = 320,000); GST-NR2E3/biotin-RetCOR TR-FRET, 1536-well; AID 2300;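 active = percent inhibition above the cutoff of mean plus 3 SD of all tested compounds, set per screening campaign, cut at about 20% in these data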;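 also: 0% = DMSO wells and 100% = biotin wells as full block of FRET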
Target sequence (Q9Y5X4 whole entry, looked up): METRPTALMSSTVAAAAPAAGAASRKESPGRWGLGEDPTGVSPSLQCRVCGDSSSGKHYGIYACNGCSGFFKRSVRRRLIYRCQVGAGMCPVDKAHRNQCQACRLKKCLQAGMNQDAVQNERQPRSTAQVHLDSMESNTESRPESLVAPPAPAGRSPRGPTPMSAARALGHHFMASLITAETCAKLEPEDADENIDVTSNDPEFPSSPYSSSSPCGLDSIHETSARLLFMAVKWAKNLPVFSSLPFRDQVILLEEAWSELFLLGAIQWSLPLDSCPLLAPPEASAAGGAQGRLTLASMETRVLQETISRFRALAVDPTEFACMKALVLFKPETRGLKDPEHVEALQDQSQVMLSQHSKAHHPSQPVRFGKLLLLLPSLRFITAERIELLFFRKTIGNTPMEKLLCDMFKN
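System: GST-NR2E3 and biotin-RetCOR proteins; probe or stimulus: 7 nM biotin-RetCOR; doses: compound at 4.8 µM, single dose; schedule: Compound–protein incubation for 5 h at 4 °C; detection: time-resolved FRET; read-out: percent inhibition; controls: biotin wells as high control, 0.6% DMSO wells as low control; format: 1536-well plates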
Myeloid diff MLP – myeloid differentiation induction. AID 624256. actives 1% (n = 360,000). ER-HoxA9 myeloid progenitors, lysozyme-GFP differentiation, flow cytometry. calls only at 10 µM;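 active = normalized GFP-positive differentiation at or above the plate's own cutoff, the solvent-only control mean plus 3 SD; inconclusive = no clear call, values can overlap the other calls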;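 also: cells exposed to compound for four days before flow analysis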
FXN GAA850 act – increases GAA850 frataxin promoter reporter activity. HEK293 lucGAA850 FXN promoter luciferase reporter, 24 h; percent of 10 µM SAHA response. activation, % at 6 µM. actives 0.56% (n = 360,000). AID 540364;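 active = activation above the average of all compounds screened plus 3 SD, cutoff fixed separately per campaign, cut at about 7.5% in these data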;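 also: 0% = DMSO wells and 100% = 10 µM SAHA wells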
T cell HTS – T cell immune modulation candidate | actives 0.068% (n = 330,000) | 2C CD8+ T cell-vesicle binding, flow cytometry; stronger effect = lower value | response (vesicle binding), % at 7 µM | AID 2052;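 active = response, share of CD8 T cells binding vesicles, and their 90th percentile fluorescence all below set limits, cut at about 80% in these data, passing the limit was not always enough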;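 also: values below 100% mean blocked vesicle binding to the CD8+ T cells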
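incubation = binding step 1.5 h, 37 °C, antibody labelling 20 min, ice | test system = 2C mouse CD8+ T cells | read-out basis = percent CD8+ FL2 mean versus row control | controls = Peptide-free naked vesicles (low) and QL9 vesicles with 0.7% DMSO vehicle (high) | detection = flow cytometry of vesicle-bound cells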
NR2E3 ag-2 – agonists of human NR2E3 nuclear receptor | CHO-S Gal4-NCOR/VP16-NR2E3 two-hybrid, luciferase | inhibition of corepressor binding, % at 3.98 µM | actives 0.35% (n = 360,000) | AID 602229;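 active = inhibition above the mean of all tested compounds plus 3 SD, cut at about 70% in these data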;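 also: 0% = DMSO with NR2E3 transfected cells and 100% = cells lacking NR2E3 construct; higher means lower luciferase signal from less NR2E3 corepressor binding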
Myeloid diff – promotes myeloid progenitor differentiation; shares compounds with Myeloid diff MLP; ER-HoxA9 myeloid progenitors, GFP/Mac1 double-positive flow; calls only; actives 2% (n = 2,300); AID 651706;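 active = share of green or green-and-red cells above 9 and 9% in run 1 or 4 and 3% in run 2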
GFP autofluor – compound fluorescence in myeloid differentiation counter-screen; shares compounds with Myeloid diff MLP; ER-HoxA9 myeloid progenitors, no estrogen, GFP autofluorescence flow cytometry; vehicle wells 0%, positive control 100%; fluorescence response, % (concentration not given with the values); actives 7.4% (n = 2,300); AID 651707;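 active = over 5% cells positive for green fluorescent reporter, or over 2% positive for both it and APC stain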;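 also: range taken on the double positive population between DMSO and positive control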
The depositor's hits bear a star; i = inactive; u = inconclusive; x = no result shown; + = active, no number.

SMILES	NR2E3 ag-1	Myeloid diff MLP	FXN GAA850 act	T cell HTS	NR2E3 ag-2	Myeloid diff	GFP autofluor
COc1cccc(C(=O)Nc2ccc(F)cc2F)c1	0	i	0	252	-76	i	0
OC1(CN2CCOCC2)C2CN3CCN(C2)CC1(c1ccccc1)C3 (configuration not stated)	-4	+	1	446	16	i	0
Cc1cc2oc(C(=O)Nc3c(C)n(C)n(-c4ccccc4)c3=O)c(C)c2cc1C	-4	i	1	304	-2	i	0
CC(C)c1nc(CNC(=O)CC2C(=O)NCCN2Cc2ccccc2)cs1 (configuration not stated)	x	i	2	x	-12	i	0
Cc1ccc(S(=O)(=O)N2CCN(C(=O)C3CCCO3)CC2)cc1 (configuration not stated)	-2	i	-2	858	-3	x	x
COc1ccc(OC)c(N(CC(=O)O)S(=O)(=O)c2ccc(OC)c(OC)c2)c1	7	+	3	612	-10	i	1
CCCOc1ccc2[nH]cc(C(=O)O)c(=O)c2c1	-1	i	0	221	-10	i	0
O=C(OCC(=O)N1CCc2ccccc21)[C@@H]1CCCN1S(=O)(=O)c1ccccc1F	-2	i	3	450	14	x	x
CCCCn1c(N)c(N(CC(C)C)C(=O)C2CCN(S(=O)(=O)c3ccccc3)CC2)c(=O)[nH]c1=O	-3	i	0	382	5	x	x
C/C(=N/NC(=O)CNC(=O)CCc1ccccc1)c1ccc(Cl)cc1	1	i	2	443	1	x	x
Cc1ccc(Cn2c(=O)n(Cc3ccco3)c(=O)c3ccccc32)cc1	3	i	1	526	-14	i	0
CC1(C(=O)Nc2ccc3c(c2)OCCO3)CN(S(C)(=O)=O)CC(=O)N1C1CCCCCC1 (configuration not stated)	x	i	x	x	x	x	x
CCN(CC)CCOC(=O)c1ccc(NC(=O)CSc2nnc(-c3cccs3)n2CC)cc1	x	i	1	x	7	x	x
CSc1cccc(NC(=O)c2ccc(Cl)nc2)c1	-1	i	1	348	-1	i	0
COc1ccc(CN(C)c2ncnc3sccc23)c(OC)c1OC	2	x	-1	259	7	x	x
CC(Sc1nnc(NCc2ccccc2)s1)C(=O)Nc1ccc2c(c1)C(=O)c1ccccc1C2=O (configuration not stated)	0	i	-7	255	-141	x	x
COc1cc(Br)cc(C(=O)N2CCc3ccccc32)c1OC	x	i	1	x	-27	x	x
Cc1cccc(C(=O)OCC(=O)NC2CC2)c1O	x	i	0	232	6	x	x
Cc1ccc(/C=C/c2onc(C)c2S(=O)(=O)N2CCC(C(=O)N3CCCCC3)CC2)cc1	-2	i	0	458	2	i	0
CCC(CO)Oc1cc(NCc2ccc(Cl)cc2)c2ncn(C(C)C)c2c1 (configuration not stated)	x	i	2	194	19	i	1
Cc1cc(Cl)cc(Br)c1OCCCCn1cncn1	-1	+	-1	266	-45	i	1
COc1ccc(OC)c(S(=O)(=O)N2CCC(C(=O)NCc3ccccc3)CC2)c1	-1	i	1	543	-14	i	2
Cc1nc2ccc(NC(=O)c3ccc(Cl)c(S(=O)(=O)N(C)c4ccccc4)c3)cc2s1	2	i	-3	138	2	x	x
